Data as given in ChEMBL document CHEMBL4028909, “Discovery of an Orally Bioavailable Benzofuran Analogue That Serves as a β-Amyloid Aggregation Inhibitor for the Potential Treatment of Alzheimer's Disease” (J Med Chem, 2018).
The source made the active and inactive calls. The rule behind the calls is not given here.

Tests used:
[1] = Terminal half life in mouse at 3 mg/kg, po; format: ADME, organism-based; conditions: in vivo, read-out: beta t1/2 (converted)
How it was run: (§1)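 Mouse pharmacokinetics: single i.v. dose of 3 mg/kg, or oral doses of 3, 10 and 30 mg/kg. Plasma concentration–time curves gave T1/2 (terminal, hr), Tmax (hr), Cmax, AUC and bioavailability (%).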

Canis familiaris = assay: Volume of distribution at steady state in po dosed dog; format: ADME, organism-based, Canis lupus familiaris; conditions: in vivo
[2] = AUClast in mouse at 3 mg/kg, iv; format: ADME, organism-based; parameters: dose 3 mg/kg, time 0 - last, route intravenous; conditions: in vivo
How it was run: (§2)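 Mice received a single dose of 3 mg/kg i.v. or 3, 10 or 30 mg/kg orally. Plasma concentration-time profiles were analysed for AUC from zero to infinity and to the last measured time (hr*ng/mL), Cmax (ng/mL, C0 after i.v.), Tmax and terminal half-life (hr), and oral bioavailability (%).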

[3] = target: Amyloid-beta precursor protein (Homo sapiens) (UniProt P05067); assay: Inhibition of HFIP-pretreated amyloid beta (1 to 42) (unknown origin) aggregation after 1 hr by transmission electron microscopic method
Cytochrome P450 3A4 = Cytochrome P450 3A4 (Homo sapiens, UniProt P08684); assay: Inhibition of CYP3A4 in human liver microsomes preincubated for 5 mins followed by addition of NADPH generating system measured after 20 mins by LC-MS/MS analysis; format: ADME
How it was run: (§3)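 Inhibition of each CYP isozyme (1A2, 2A6, 2C8, 2C9, 2C19, 2D6, 3A4) was measured in human liver microsomes. IC50 values were reported in μM.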

[4] = Half life in po dosed dog; format: ADME, organism-based, Canis lupus familiaris; conditions: in vivo
Cytochrome P450 2C8 = target: T1, Cytochrome P450 2C8 (Homo sapiens, UniProt P10632); assay: Inhibition of CYP2C8 in human liver microsomes preincubated for 5 mins followed by addition of NADPH generating system measured after 20 mins by LC-MS/MS analysis; format: ADME; how it was run: as §3
T1 sequence (P10632 whole entry): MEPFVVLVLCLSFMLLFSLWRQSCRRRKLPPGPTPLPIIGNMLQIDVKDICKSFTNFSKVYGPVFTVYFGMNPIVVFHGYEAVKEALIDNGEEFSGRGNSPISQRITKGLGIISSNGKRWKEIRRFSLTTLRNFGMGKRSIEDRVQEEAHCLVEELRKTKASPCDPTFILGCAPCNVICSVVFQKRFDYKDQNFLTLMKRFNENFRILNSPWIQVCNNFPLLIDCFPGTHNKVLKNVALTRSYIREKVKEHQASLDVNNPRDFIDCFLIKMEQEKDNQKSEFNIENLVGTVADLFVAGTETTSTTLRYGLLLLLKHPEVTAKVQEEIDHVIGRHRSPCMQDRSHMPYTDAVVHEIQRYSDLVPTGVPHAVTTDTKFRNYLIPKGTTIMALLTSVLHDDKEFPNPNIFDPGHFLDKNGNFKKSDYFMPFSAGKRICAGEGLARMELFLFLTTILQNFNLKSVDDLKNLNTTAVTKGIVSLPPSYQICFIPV

[5] = AUClast in mouse at 30 mg/kg, po; format: ADME, organism-based; parameters: dose 30 mg/kg, time 0 - last, route oral; conditions: in vivo; how it was run: as §2
[6] = Oral bioavailability in dog; format: ADME, organism-based, Canis lupus familiaris; conditions: in vivo
Mus musculus [7] = assay: Reversal of cognitive deficit in amyloid beta (1 to 42)-treated Alzheimer's disease ICR mouse model assessed as increase in spatial memory function by measuring spontaneous alternation at 1 mg/kg, po administered for 3 consecutive days by Y maze test relative to control; format: functional
How it was run: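 Acute AD model: preformed Aβ aggregates injected directly into the brains of normal mice to induce acute neurotoxicity. Compound given orally for three consecutive days, then the Y-maze was run. Read-out is percentage of spontaneous alternation, compared against normal and vehicle-treated mice.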

[8] = Cmax in po dosed dog; format: ADME, organism-based, Canis lupus familiaris; parameters: route oral; conditions: in vivo
Cytochrome P450 2D6 = Cytochrome P450 2D6 (Homo sapiens, UniProt P10635); assay: Inhibition of CYP2D6 in human liver microsomes preincubated for 5 mins followed by addition of NADPH generating system measured after 20 mins by LC-MS/MS analysis; format: ADME; how it was run: as §3
Mus musculus [9] = assay: Antiamyloidogenic activity in po dosed double APP/PS1 transgenic Alzheimer's disease mouse model assessed as decrease in amyloid beta (1 to 40) levels in brain administered as qd for 8 weeks by sandwich ELISA; format: functional, organism-based
How it was run: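 APP/PS1 mice, 29 weeks old, were dosed orally once daily for eight weeks at 30 or 100 mg/kg, with a vehicle group. Brain tissue was homogenized and amyloid fibrils were solubilized to monomers. Aβ1-40 and Aβ1-42 were then quantified by immunoassay with antibodies specific to monomeric Aβ.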

[10] = Terminal half life in mouse at 10 mg/kg, po; format: ADME, organism-based; conditions: in vivo, read-out: beta t1/2 (converted); how it was run: as §1
Mus musculus [11] = assay: Reversal of cognitive deficit in amyloid beta (1 to 42)-treated Alzheimer's disease ICR mouse model assessed as increase in step-through latency time administered orally for 3 consecutive days by passive avoidance test; format: functional
How it was run: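 Acute AD model: preformed Aβ aggregates injected into the brains of normal mice. Compound given orally for three consecutive days, then step-through passive avoidance was tested by a standard protocol. Read-out is step-through latency (sec), compared against control and vehicle groups.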

[12] = target: Amyloid-beta precursor protein (Homo sapiens) (UniProt P05067); assay: Induction of HFIP-pretreated amyloid beta (1 to 42) (unknown origin) disaggregation at 3.1 to 50 uM after 1 hr by Thioflavin-T fluorescence assay relative to control
[13] = AUC in po dosed ICR mouse; format: ADME, organism-based; conditions: in vivo

Chain of Amyloid-beta precursor protein (Homo sapiens) (P05067 whole entry): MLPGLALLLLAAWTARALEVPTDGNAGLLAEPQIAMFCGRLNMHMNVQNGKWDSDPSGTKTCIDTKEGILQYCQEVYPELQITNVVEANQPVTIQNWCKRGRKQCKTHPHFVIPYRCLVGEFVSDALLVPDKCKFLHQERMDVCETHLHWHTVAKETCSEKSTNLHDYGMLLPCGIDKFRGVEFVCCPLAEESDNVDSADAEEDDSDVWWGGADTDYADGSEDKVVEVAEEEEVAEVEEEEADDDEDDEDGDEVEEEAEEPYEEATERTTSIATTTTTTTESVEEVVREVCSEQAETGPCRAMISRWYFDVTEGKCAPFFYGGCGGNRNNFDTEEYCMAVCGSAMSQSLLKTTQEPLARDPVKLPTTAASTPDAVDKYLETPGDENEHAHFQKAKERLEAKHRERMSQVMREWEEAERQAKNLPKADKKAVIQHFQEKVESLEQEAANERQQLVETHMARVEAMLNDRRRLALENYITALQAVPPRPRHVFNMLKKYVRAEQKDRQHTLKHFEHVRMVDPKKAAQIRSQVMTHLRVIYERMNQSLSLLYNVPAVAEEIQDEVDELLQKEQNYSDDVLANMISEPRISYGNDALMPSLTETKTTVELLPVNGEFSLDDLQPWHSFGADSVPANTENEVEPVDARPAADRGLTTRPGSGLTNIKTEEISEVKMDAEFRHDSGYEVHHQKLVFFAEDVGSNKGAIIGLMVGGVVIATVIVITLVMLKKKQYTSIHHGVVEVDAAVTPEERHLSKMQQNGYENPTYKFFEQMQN
Chain of Cytochrome P450 2D6 (P10635 whole entry): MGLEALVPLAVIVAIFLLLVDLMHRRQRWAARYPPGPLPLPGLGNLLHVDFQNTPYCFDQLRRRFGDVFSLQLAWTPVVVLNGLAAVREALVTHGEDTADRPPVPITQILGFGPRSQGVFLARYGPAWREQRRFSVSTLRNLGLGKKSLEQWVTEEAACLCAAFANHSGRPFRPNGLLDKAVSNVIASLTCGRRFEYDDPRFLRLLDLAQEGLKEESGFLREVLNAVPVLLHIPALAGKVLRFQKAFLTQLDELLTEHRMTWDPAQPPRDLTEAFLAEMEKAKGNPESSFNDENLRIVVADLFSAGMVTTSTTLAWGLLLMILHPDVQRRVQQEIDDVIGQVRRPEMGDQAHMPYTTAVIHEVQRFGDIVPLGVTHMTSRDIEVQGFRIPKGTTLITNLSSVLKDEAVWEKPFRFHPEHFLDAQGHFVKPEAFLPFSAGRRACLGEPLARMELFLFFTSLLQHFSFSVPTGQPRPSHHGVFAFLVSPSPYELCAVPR
Chain of Cytochrome P450 3A4 (P08684 whole entry): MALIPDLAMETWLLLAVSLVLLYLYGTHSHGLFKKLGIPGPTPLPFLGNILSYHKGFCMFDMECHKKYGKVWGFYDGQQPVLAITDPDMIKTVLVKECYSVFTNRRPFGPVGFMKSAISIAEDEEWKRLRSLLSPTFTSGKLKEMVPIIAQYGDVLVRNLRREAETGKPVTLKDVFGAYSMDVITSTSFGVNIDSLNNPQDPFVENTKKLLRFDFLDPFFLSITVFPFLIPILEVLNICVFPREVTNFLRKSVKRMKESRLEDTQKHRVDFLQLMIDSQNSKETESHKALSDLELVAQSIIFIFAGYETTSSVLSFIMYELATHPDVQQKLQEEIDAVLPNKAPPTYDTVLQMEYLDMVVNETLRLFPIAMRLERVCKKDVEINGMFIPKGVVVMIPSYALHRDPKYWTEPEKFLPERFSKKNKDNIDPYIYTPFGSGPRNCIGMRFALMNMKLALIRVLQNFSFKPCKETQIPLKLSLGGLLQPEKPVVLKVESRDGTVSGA

In the case of `COCCCc1ccc2oc(-c3ccc(OC)c(OC)c3)cc2c1`, the half-life [1] is reported as 2 h, the Vdss (Canis familiaris) is reported as 2.7 L/kg and the AUC(0-t) [2] is reported as 1300 ng·h/mL. For the same compound, the inhibition [3] was “Active”, the IC50 (Cytochrome P450 3A4) was over 50 µM and the half-life [4] was 1.4 h. It also gave an IC50 (Cytochrome P450 2C8) of 31.4 µM, an AUC(0-t) [5] of 10400 ng·h/mL and a bioavailability [6] of 25%. For the same compound, the Activity (Mus musculus [7]) was 71.22%, the Cmax [8] was 1610 ng/mL and the IC50 (Cytochrome P450 2D6) was over 50 µM. For the same compound, the Activity (Mus musculus [9]) was “Dose-dependent effect”, the half-life [10] was 1.6 h and the Activity (Mus musculus [11]) was “Dose-dependent effect”. It also gave an ED50 (Mus musculus [11]; po) of 0.19 mg/kg, an Activity [12] of 40% and an AUC [13] of 13200 ng·h/mL.
